Ecoli WT expand: growth inhibitors of wild-type E. coli, primary screen, strain BW25113, expanded library, OD600; OD600 absorbance; 98,000 compounds, 0.15% hits; growth inhibition, % at 100 µM;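 active means growth inhibition above about 50% at one test dose, limit read from the data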;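 further: growth measured after 20 h incubation at 37 °C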
M1 agonist: M1 muscarinic receptor agonists, primary screen, CHO-M1 cells, Fluo-4 calcium, agonist mode | Fluo-4 calcium fluorescence; stronger effect = higher value | B-score at 10 µM | 64,000 compounds, 3% hits;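 active means fluorescence rise, raw or as B-score row- and column-corrected plate score, outside the 99.7% band of its plate's samples, either direction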
AP complement: alternative complement pathway inhibitors, primary screen, biochemical, ELISA, human serum, orthogonally pooled compounds | LPS-coated ELISA, C3 deposition; tested in compound mixtures | inhibition, % at 5 µM | 62,000 compounds, 0.08% hits | AID 1235, 2008;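 active means inhibition above 30% in each of the two pooled mixtures holding the compound, so the lower value exceeds 30%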;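 further: 0% = serum in Mg-EGTA without compound and 100% = EDTA serum blank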
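Test system: human serum alternative complement pathway, C3 deposition on LPS-coated wells; also added: Plate-bound LPS; doses: 5 µM per compound in ten-compound mixtures; schedule: 1 h at 37 °C; detection: Anti-C3 ELISA, OD 450 nm; evaluation: percent inhibition of C3 deposition onto LPS; repeats: two pool placements per compound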
WNV NS2B-NS3 inh: inhibitors of WNV NS2B-NS3 protease, primary screen, biochemical, fluorogenic substrate. fluorogenic substrate Ex360/Em465; stronger effect = lower value. z-score (no concentration beside the values). AID 577, 2007. 65,000 compounds, 0.18% hits; in the data active means z-score below about -3
tolC growth inh: growth inhibitors of E. coli tolC mutant, primary screen, strain BW25113 ΔtolC::kan, 384-well; OD615; growth inhibition, % at 10 µM (by protocol); 65,000 compounds, 2.2% hits;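 active means growth inhibition at or above a cutoff equal to the mean over every tested compound plus 3 SD, cut at about 60% in these data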;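 further: growth measured after 20 h incubation at 37 °C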
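Signal: optical density read at 615 nm; Assay system: E. coli ΔtolC::kan strain BW25113; Times: 20 h incubation with compound, 37 °C; Dosing: 10 µM final, single dose.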
M1 antag: antagonists of rat M1 muscarinic receptor | CHO-M1 cells, Fluo-4 calcium, ACh EC80 antagonist mode; stronger effect = lower value | B-score at 10 µM | 64,000 compounds, 3.4% hits | AID 628, 2007;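 active means calcium fluorescence response, raw or row-and-column corrected B-score, differing from the plate sample mean either way at a set confidence level, mostly lower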
Target sequence (P08482 whole entry, looked up): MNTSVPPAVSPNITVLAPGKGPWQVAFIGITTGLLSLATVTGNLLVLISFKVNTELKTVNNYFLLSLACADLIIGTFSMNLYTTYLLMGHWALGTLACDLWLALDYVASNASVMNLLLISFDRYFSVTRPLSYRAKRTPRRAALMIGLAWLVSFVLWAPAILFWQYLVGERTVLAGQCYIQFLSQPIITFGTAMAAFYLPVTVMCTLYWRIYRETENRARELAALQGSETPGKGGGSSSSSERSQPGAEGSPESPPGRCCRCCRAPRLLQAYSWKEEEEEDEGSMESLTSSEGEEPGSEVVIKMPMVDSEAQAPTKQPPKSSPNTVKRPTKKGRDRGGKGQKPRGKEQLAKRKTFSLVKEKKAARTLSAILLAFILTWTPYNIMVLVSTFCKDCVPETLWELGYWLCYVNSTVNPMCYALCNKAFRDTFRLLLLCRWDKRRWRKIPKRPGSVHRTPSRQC
M1 antag conf: rat M1 muscarinic receptor antagonists, confirmation, CHO cells, Fluo-4 calcium, duplicate; 1,700 compounds, 43% hits; shares compounds with M1 antag; ACh EC80 antagonism; stronger effect = lower value; calcium response (max-min fluorescence) at 10 µM;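 active means calcium response below the same-plate mean of wells given acetylcholine alone at its 80%-effect dose, minus 3 SD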;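 further: raw fluorescence intensity difference in arbitrary instrument units and not normalized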
mGluR4 antag: human mGluR4 response to M1 antagonist hits, M1 allosteric modulator project, cell-based, antagonist mode, secondary assay 1. shares compounds with M1 antag. CHO-mGluR4 calcium flux, Fluo-4 fluorescence, glutamate EC80; stronger effect = lower value. fluorescence response (max-min) at 10 µM. 1,700 compounds, 0.9% hits. AID 678, 2007;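 active means fluorescence response below the plate's average for near-maximal glutamate wells, less 3 SD of those wells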;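 further: raw unnormalized fluorescence span taken in the window right after glutamate addition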
The depositor's hits bear a star; · = not tested or not shown. The list is not random: actives were taken first. Their share in the collection is about 5.2%.

SMILES	Ecoli WT expand	M1 agonist	AP complement	WNV NS2B-NS3 inh	tolC growth inh	M1 antag	M1 antag conf	mGluR4 antag
CCOC(=O)C1=C(C)NC(=O)NC1c1ccc(N(CC)CC)cc1 (stereo not given)	1.0	0.825	-0.7	-1.34	7.1	-3.12*	391*	274
C1CCC(CNc2c3c(nc4nnnn24)CCCC3)CC1	3.0	-0.0657	15.1	0.33	-14.9	-2.94*	651	243
c1ccc2c(c1)CCCN2Cc1nnnn1C1CCCC1	6.0	-0.0644	-9.1	0.52	3.0	-1.35	·	·
O=C(CSc1nnnn1-c1ccc(F)cc1)NC1CCCCC1	10.0	-0.115	23.7	0.62	3.0	-0.148	·	·
Cc1onc(-c2ccccc2Cl)c1C(=O)Nc1ccc(-n2nncc2-c2ccco2)cc1	-4.0	-0.212	11.4	-0.38	43.5	-1.86*	379*	208
COc1ccc(-c2nn3c(-c4ccco4)nnc3s2)cc1OC	-1.0	1.03	-7.0	0.95	21.6	0.0203	·	·
CCOCCCNc1ncnc2c1[nH]c1ccccc12	22.0	1.06	2.9	0.27	45.9	-1.59	·	·
CCCCC(=O)NC1(C(F)(F)F)C(=O)Nc2c1c(=O)[nH]c(=O)n2Cc1ccco1 (stereo not given)	-3.0	-0.542	4.0	-0.04	-3.1	-4.72*	706	230
COc1cc(NC(=O)c2c(F)c(F)c(F)c(F)c2F)c(OC)cc1Cl	2.0	-0.109	-8.0	0.82	-26.3	-2.93*	529	148*
NCCCCCc1nnc(SC/C=C/c2ccccc2)o1	2.0	0.0105	8.5	0.09	-10.5	-3.56*	450*	275
CCOC(=O)C1CCCN(C(=O)C2CCCN(S(C)(=O)=O)C2)C1 (stereo not given)	-3.0	0.809	-1.0	1.77	-15.7	0.0443	·	·
Cc1ccc(-c2nnc(N3CCN(C(=O)c4ccco4)CC3)c3ccccc23)cc1	-4.0	1.6	6.5	0.02	31.9	-6.93*	209*	206
O=S(=O)(Nc1ccc2nc(-c3ccc(Br)o3)[nH]c2c1)c1ccccc1	2.0	0.591	12.7	-1.26	29.4	0.774	·	·
CCCCNCCCOc1cccc(Cl)c1	15.0	-2.82*	6.4	2.01	-1.8	-4.62*	483	219
CC(C)n1c(=N)c(C(=O)NCCc2ccccc2)cc2c(=O)n3ccccc3nc21	3.0	4.11	·	2.48	3.6	-4.05*	445*	247
COC(=O)c1[nH]c2cccc(Cl)c2c1NC(=O)CN(C)C1CCCCC1	11.0	1.21	2.7	0.6	14.9	-1.85*	367*	180
Cn1c(SCC(=O)Nc2cccc(Br)c2)nnc1-c1cc2ccccc2o1	-14.0	·	·	·	·	·	·	·
O=C1N2c3ccccc3CCc3cccc(c32)C1(O)C(F)(F)F (stereo not given)	6.0	-1.49	6.3	1.31	31.9	0.268	·	·
Cc1cc(Cl)ccc1OC(C)C(=O)N1CCCN(C(=O)C(C)Oc2ccc(Cl)cc2C)CC1 (stereo not given)	-11.0	·	·	·	·	·	·	·
COc1ccc(C2=NO[C@@H]3C(=O)N(c4ccc5c(c4)OCCO5)C(=O)[C@H]23)cc1OC	1.0	-0.167	-10.7	1.38	-10.3	0.0696	·	·
COc1ccccc1C(=O)Nn1c(C2CCC2)nc2ccccc2c1=O	3.0	0.713	9.4	1.13	-2.2	-3.34*	519	180
Cc1nccn1CCc1n[nH]c(=S)n1Cc1ccccc1	5.0	1.02	6.0	-0.32	-10.3	-9.47*	314*	233
CN1CCCC(OC(=O)c2cc(Br)ccc2Cl)C1 (stereo not given)	10.0	-0.0141	12.3	0.9	-4.8	-6.6*	412*	213
CC(NC(=O)CSc1ncnc2nc[nH]c12)c1ccccc1 (stereo not given)	3.0	0.392	21.6	-0.72	-14.4	-3.84*	667	259
CCN(CC)CCN(CC)Cc1ccccc1Br	2.0	0.706	3.8	0.72	-12.1	-3.29*	451	193
SMILES	Ecoli WT expand	M1 agonist	AP complement	WNV NS2B-NS3 inh	tolC growth inh	M1 antag	M1 antag conf	mGluR4 antag
Cc1[nH]c2ccc(-c3nnc(SCC(=O)NCc4ccco4)n3Cc3ccccc3)cc2c1C	0.0	2.98	14.1	-0.95	47.2	0.831	·	·
CC(=O)c1ccc(OCC(O)CN2C(C)CCCC2C)cc1 (stereo not given)	-4.0	0.77	7.7	-1.3	-11.3	-1.98*	518	245
O=C1CC(N2CCN(C/C=C/c3ccccc3)CC2)C(=O)N1CCc1ccccc1 (stereo not given)	5.0	1.54	3.1	-0.59	7.9	-3.98*	422*	256
O=C(NCCN1CCOCC1)c1cc2sccc2n1Cc1ccc(Cl)cc1	14.0	-0.265	2.2	0.67	9.2	-4.53*	349*	239
CCn1c(=NC(=O)c2ccc(S(=O)(=O)N3CCOCC3)cc2)sc2cccc(OC)c21	-12.0	1.08	0.5	-0.56	17.2	-1.75*	588	237
Cc1nc2ccccc2c(=O)n1CCN1CCOCC1	7.0	·	·	·	·	·	·	·
Cc1ccc(C(=O)n2cnnc2N)cc1	-5.0	·	·	·	·	·	·	·
CC1(C)CC(=O)CC(=NCC(=O)O)C1	5.0	0.542	9.2	-0.77	-12.7	-2.64*	665	268
COC(=O)CSc1nc(-c2ccccc2)cc(-c2ccco2)c1C#N	-6.0	-0.379	2.2	-0.92	-2.2	-0.334	·	·
CN(C)S(=O)(=O)c1cccc(C(=O)OCC(=O)NCc2ccccc2)c1	1.0	·	·	·	·	·	·	·
COC(=O)c1ccc(OCC(O)CN2CCC(C)CC2)cc1 (stereo not given)	6.0	0.939	9.1	-0.27	-2.0	-3.52*	527	275
COc1ccc(S(=O)(=O)N(CC(=O)O)Cc2ccccc2)cc1OC	5.0	-1.41	6.2	-0.29	1.2	-17.8*	643	197
Cc1cccn2c(=O)c3cc(C(=O)NC4CCCC4)c(=N)n(C4CCCC4)c3nc12	12.0	-0.0982	2.0	6.46	11.9	-4.77*	367*	258
Cc1ccc(S(=O)(=O)c2c(C)nn(C(C)(C)C)c2OC(=O)C(C)(C)C)cc1	-6.0	-0.197	17.1	-0.88	41.1	-0.313	·	·
O=C(c1ccco1)N1CCN(C(=O)c2ccc(COc3ccc4c(c3)CCC4)o2)CC1	-5.0	·	·	·	·	·	·	·

Assay outcomes (PubChem)
